The results in this text go back to ChEMBL document CHEMBL4732225, “Identification of a new class of HBV capsid assembly modulator” (Bioorg Med Chem Lett, 2021).

A short description of series [1]: Metabolic stability in human microsomes assessed as intrinsic clearance. The series is classed as ADME, Microsome.
The nature of series [2]: Plasma clearance in Sprague-Dawley rat at 5 mg/kg, po or 1.25 mg/kg, iv. The series is classed as ADME, organism-based. The essentials: (§1)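 Sprague-Dawley rats, n = 3. Oral dose 5 mg/kg in 70% PEG400 vehicle; IV dose 1.25 mg/kg in saline vehicle.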
Series [3] in a line: Volume of distribution at steady state in Sprague-Dawley rat at 5 mg/kg, po or 1.25 mg/kg, iv. The series is classed as ADME, organism-based. The conditions noted are these: in vivo, read-out: Vdss. The procedure, abridged: as §1
A short description of series [4]: Half life in Sprague-Dawley rat at 5 mg/kg, po or 1.25 mg/kg, iv. The series is classed as ADME, organism-based. The conditions noted are these: in vivo. The procedure, abridged: as §1
The nature of series [5]: Cmax in Sprague-Dawley rat at 5 mg/kg, po. Set-up: route oral, dose 5 mg/kg. The conditions noted are these: in vivo. Type of series: ADME, organism-based. The essentials: as §1
Series [6] in a line: Tmax in Sprague-Dawley rat at 5 mg/kg, po. To be noted: in vivo. The series is classed as ADME, organism-based. The procedure, abridged: as §1
Series [7] is described as follows: AUC (0 to infinity) in Sprague-Dawley rat at 5 mg/kg, po. Type of series: ADME, organism-based. The arrangement: time infinity, route oral, dose 5 mg/kg. To be noted: in vivo. The procedure, abridged: as §1
Series [8] in a line: Oral bioavailability in Sprague-Dawley rat at 5 mg/kg. Type of series: ADME, organism-based. To be noted: in vivo. The procedure, abridged: as §1
The nature of series [9]: Ratio of drug level in liver to plasma in Sprague-Dawley rat at 5 mg/kg, po or 1.25 mg/kg, iv. The series is classed as ADME, organism-based. The conditions noted are these: liver and plasma. The essentials:
as §1

Series [10] can be described thus: Volume of distribution at steady state in Beagle dog at […], po or 1 mg/kg, iv. Type of series: ADME, organism-based, Canis lupus familiaris. The conditions noted are these: in vivo, dose 2.5 mg/kg, read-out: Vdss.
Series [11] can be described thus: Half life in Beagle dog at […], po or 1 mg/kg, iv. Type of series: ADME, organism-based, Canis lupus familiaris. The conditions noted are these: in vivo, dose 2.5 mg/kg.
Series [12] can be described thus: Cmax in Beagle dog at […], po. Type of series: ADME, organism-based, Canis lupus familiaris. Set-up: route oral, dose 2.5 mg/kg. The conditions noted are these: in vivo.
A short description of series [13]: Tmax in Beagle dog at […], po. The series is classed as ADME, organism-based, Canis lupus familiaris. To be noted: in vivo, dose 2.5 mg/kg.
A short description of series [14]: AUC (0 to infinity) in Beagle dog at […], po. The series is classed as ADME, organism-based, Canis lupus familiaris. Set-up: route oral, time infinity, dose 2.5 mg/kg. The conditions noted are these: in vivo.
A short description of series [15]: Oral bioavailability in Beagle dog at […]. Type of series: ADME, organism-based, Canis lupus familiaris. To be noted: in vivo, dose 2.5 mg/kg.

`C[C@H]1Cc2[nH]nc(-c3cscn3)c2CN1C(=O)Nc1ccc(F)c(Br)c1`: in series [1], the CLint scaled turned out to be 24 mL/min/kg.

For the compound `C[C@H]1Cc2[nH]nc(-c3cccs3)c2CN1C(=O)Nc1cccc(Cl)c1`, the CLint scaled in series [1] is 17 mL/min/kg.

As for `C[C@H]1Cc2[nH]nc(-c3cscn3)c2CN1C(=O)Nc1ccc(F)c(C#N)c1`, in [1], the CLint scaled came out at 13 mL/min/kg. In series [2], this compound registered a clearance of 30.7 mL/min/kg. Moreover, the Vd in [3] came out at 2.97 L/kg; in series [10] it was 3 L/kg. Besides, the half-life in series [4] is 2.28 h; in series [11], 2.17 h. The Cmax was 73 ng/mL in series [5] and 472 ng/mL in series [12]. Also, the Tmax in series [6] stood at 6 h; in series [13], 1 h. The same compound showed an AUC(0-inf) in series [7] of 1030 ng·h/mL. In addition, the bioavailability in series [8] was found to be 38%. The Kp in series [9] was found to be 17. Besides, in series [14], the AUC was found to be 1620 ng·h/mL. The F in series [15] came out at 73%.

Regarding `CC[C@H]1Cc2[nH]nc(-c3ccccc3)c2CN1C(=O)Nc1cccc(Cl)c1`, in series [1], the CLint scaled stood at 22 mL/min/kg.

`O=C(Nc1cccc(Cl)c1)N1CCc2[nH]nc(-c3nccs3)c2C1`: the CLint scaled in series [1] worked out at 53 mL/min/kg.

Turning to `C[C@H]1Cc2[nH]nc(-c3cscn3)c2CN1C(=O)Nc1cccc(Cl)c1`, in series [1], the CLint scaled was 20 mL/min/kg.

Turning to `C[C@H]1Cc2[nH]nc(-c3cscn3)c2CN1C(=O)Nc1ccc(F)c(Cl)c1`, in [1], the intrinsic metabolic clearance (CLint scaled) came out at 21 mL/min/kg.

Turning to `O=C(Nc1cccc(Cl)c1)N1CCc2[nH]nc(-c3cccs3)c2C1`, in series [1], the CLint scaled was 356 mL/min/kg.

`C[C@@H]1Cc2[nH]nc(-c3ccccc3)c2CN1C(=O)Nc1cccc(Cl)c1`: the CLint scaled in [1] turned out to be 43 mL/min/kg.

As for `O=C(Nc1cccc(Cl)c1)N1CCc2[nH]nc(-c3cscn3)c2C1`, in series [1], the CLint scaled was 33 mL/min/kg.

Take `C[C@H]1Cc2[nH]nc(-c3cscn3)c2CN1C(=O)Nc1ccnc(Br)c1F`: in series [1], the CLint scaled was 12 mL/min/kg.

As for `Cc1cc(NC(=O)N2Cc3c(-c4cscn4)n[nH]c3C[C@@H]2C)ccc1F`, the CLint scaled in series [1] amounted to 14 mL/min/kg.

As for `O=C(Nc1cccc(Cl)c1)N1CCc2[nH]nc(-c3ccsc3)c2C1`, the CLint scaled in series [1] was 160 mL/min/kg.

For the compound `C[C@H]1Cc2[nH]nc(-c3ccccc3)c2CN1C(=O)Nc1cccc(Cl)c1`, the CLint scaled in series [1] is 15 mL/min/kg.

On to `C[C@H]1Cc2c(c(-c3cccs3)nn2C)CN1C(=O)Nc1cccc(Cl)c1`, for which the CLint scaled in series [1] worked out at 146 mL/min/kg.

Regarding `O=C(Nc1cccc(Cl)c1)N1CCc2[nH]nc(-c3cocn3)c2C1`, the CLint scaled in series [1] stood at 50 mL/min/kg.

As a reminder, the CLint scaled is the rate of metabolic loss divided by the concentration. A word on the half-life: it is the time needed for the level to fall by half in the phase considered. In general, Cmax refers to the peak of the concentration-time curve. A word on the Tmax: it is the time from dosing to the highest level. A word on the AUC(0-inf): it is total exposure, with the tail of the curve extrapolated. What is called bioavailability is dose-corrected exposure relative to a reference, in per cent. The term Kp denotes the ratio of the level in a tissue or fluid to that in plasma or blood. One may read the AUC as concentration integrated over time. The low end stands for less exposure, the high end for more exposure.
